Shown are actives, neighbours in structure and some others; about 2% of the full set was active somewhere.
DNA FID counter: counter-screen for HCV NS3 helicase inhibitors: DNA intercalator displacement; DNA fluorescent intercalator displacement, fluorescence; inhibition, % at 7.9 µM; 0.17% of 290,000 active; in the data active means inhibition above about 37%;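 further: 0% = vehicle and 100% = reference compound; higher means more ethidium bromide displaced from hairpin DNA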
NS3 helicase inh: HCV NS3 helicase inhibition. AID 1800. inhibition, % at 10.9 µM. 0.56% of 290,000 active. NS3 helicase DNA unwinding, Cy5 molecular beacon fluorescence;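 active means inhibition above the mean of all tested compounds plus 3 SD, set per campaign, cut at about 35% in these data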;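 further: 0% = DMSO wells and 100% = thioflavine S control wells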
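test system = hepatitis C virus NS3 helicase domain fragment enzyme | reagent = annealed dual-labelled DNA beacon duplex, ATP-started | times = 1 h at 25 °C | detection = Cy5 fluorescence, 0 and 60 min reads | read-out basis = percent inhibition from t60/t0 fluorescence ratio | control set = DMSO and thioflavine S | replication = one well per compound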
PABP1 MLLE inh: inhibitors of microRNA-mediated deadenylation, human PABP1 MLLE binding | inhibition, % at 20 µM | P11940 | GST-MLLE / FITC-PAM2 fluorescence polarization | AID 588489 | 0.36% of 360,000 active; in the data active means inhibition above about 35%, passing the limit was not always enough;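 further: plate controls were DMSO wells with GST-MLLE for no effect and wells lacking GST-MLLE protein for full effect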
Target sequence (P11940 whole entry, looked up): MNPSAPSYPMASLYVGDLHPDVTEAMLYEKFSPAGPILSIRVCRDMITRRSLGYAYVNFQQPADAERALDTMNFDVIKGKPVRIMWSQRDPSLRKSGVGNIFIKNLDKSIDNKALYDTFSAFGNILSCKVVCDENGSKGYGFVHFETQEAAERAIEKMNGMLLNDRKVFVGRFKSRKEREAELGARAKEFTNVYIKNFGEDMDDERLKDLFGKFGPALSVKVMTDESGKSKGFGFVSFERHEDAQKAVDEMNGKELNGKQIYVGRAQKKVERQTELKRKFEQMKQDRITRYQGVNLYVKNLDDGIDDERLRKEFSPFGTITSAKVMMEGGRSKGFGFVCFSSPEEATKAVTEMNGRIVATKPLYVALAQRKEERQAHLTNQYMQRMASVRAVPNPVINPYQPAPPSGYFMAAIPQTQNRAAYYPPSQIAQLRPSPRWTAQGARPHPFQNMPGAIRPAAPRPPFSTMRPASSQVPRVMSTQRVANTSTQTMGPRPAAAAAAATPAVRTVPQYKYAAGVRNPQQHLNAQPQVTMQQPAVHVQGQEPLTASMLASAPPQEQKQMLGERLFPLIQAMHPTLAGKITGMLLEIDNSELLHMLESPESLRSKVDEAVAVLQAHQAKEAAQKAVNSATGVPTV
eIF4H FP inh: inhibitors of RNA binding by human eIF4H; inhibition, % at 35 µM; AID 2012; 0.94% of 290,000 active; Q15056; eIF4H fluorescence polarization binding assay;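 further: calls also rest on retests at 20 µM and on dose response follow-up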
PABP FP inh: PABP-poly(A) binding inhibition; PABP-poly(A) RNA binding, fluorescence polarization; inhibition, % at 35 µM; 1% of 290,000 active;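 further: calls also rest on retests at 20 µM and on dose response follow-up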
core dimer inh: HCV core protein dimerization inhibition. 0.33% of 300,000 active. inhibition, % at 5 µM. AID 1899. TR-FRET GST/Flag-core106 dimerization, 1536-well;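 active means inhibition above the mean of all tested compounds plus 3 SD, set per screening campaign, cut at about 45% in these data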
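System: GST-tagged and Flag-tagged HCV core protein residues 1-106 / Input: core106 proteins, GST 13.5 nM and Flag 17 nM / Buffer or medium: KF-containing HEPES buffer, pH 7.45, DTT, CHAPS, BSA / Probe or stimulus: Eu-anti-GST and XL665-anti-Flag labelled anti-tag antibodies / Schedule: 4 h, 22.5 °C incubation / Technique: TR-FRET 671 and 617 nm emission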
An asterisk follows results filed as active; ? = inconclusive; . = not tested or not shown; + = active, no number. Unless noted, how the calls were made is not given here.

SMILES	DNA FID counter	NS3 helicase inh	PABP1 MLLE inh	eIF4H FP inh	PABP FP inh	core dimer inh
NS(=O)(=O)c1ccc(N=Nc2c(-c3ccccc3)[nH]n(-c3nc(-c4ccccc4)cs3)c2=O)cc1	-3	7	-8	-18	-12	46*
COc1ccc(Cn2c(-c3ccco3)nc3oc4cc(OC)ccc4c(=O)c3c2=O)cc1	-1	10	-23	36	21	32
N#Cc1c(N2CCCC(O)C2)nc(N)c2c(N)nc3c(c12)CC(=O)N3C12CC3CC(CC(C3)C1)C2 (centres undefined)	-14	-29	-42	91*	62*	52*
C[C@H](CO)N1C[C@H](C)[C@@H](CN(C)C(=O)c2ccc3ccn(C)c3c2)OCc2cn(nn2)CCCC1=O	.	.	-12	.	.	.
O=C(c1ccc(=O)oc1)N1CCOCC1	-9	11	3	88*	66*	3
O=C(c1ccc2c(c1)OCO2)C1CCCN(C(=O)c2cnn(Cc3ccccc3)c2)C1 (centres undefined)	-25	-6	10	4	7	4
CN1C=CC2=C(C#N)C(N)C(C#N)(C#N)[C@H](c3ccccc3)[C@H]2C1 (some centres undefined)	1	-3	48*	?	14	-6
Cc1cccc2c(Cl)cc(=O)[nH]c12	0	-7	.	4	0	.
CCn1c(SCC(=O)Nc2sc3c(c2C(N)=O)CCC(C)C3)nnc1-c1ccco1 (centres undefined)	-30	32	-3	51	19	56*
CCC(=O)OC1(C)C(=O)C=C2C=C(c3ccsc3)OC=C2C1=O (centres undefined)	.	.	-28	93*	51*	15
CN(Cc1ccccc1)C1=CC(=[N+]2CCCCC2)CC(C)(C)C1	12	2	-125	-10	51*	0
COc1ccc2nc(/C(C#N)=C\c3ccc(Oc4ccc([N+](=O)[O-])cn4)cc3)[nH]c2c1	-1	2	-82	84*	+	58*
O=C(O)c1ccc(Cl)c(NC(=S)NC(=O)c2ccccc2[N+](=O)[O-])c1	-12	5	47*	-1	5	0
Cc1nc2ccccc2c(=O)n1/N=C/c1c(O)ccc2ccccc12	5	6	-9	-3	8	-7
CCC1(CC)NC(=O)N(CC(=O)Nc2sc3c(c2C(N)=O)CCC3)C1=O	-15	29	-25	79*	71*	83*
COc1ccc(Cc2c(-c3ccccc3)nc3c(C)cc(Br)cn23)c(C)c1	.	.	-23	.	.	.
O=[N+]([O-])c1cc2oc3c(c2c(C=NCc2ccncc2)c1O)CCCC3	-12	33	14	102	+	.
O=C(c1[nH]c(C(F)(F)F)nc1-c1ccccc1)N1CCc2ccccc2C1	.	.	2	.	.	.
CC1CCC2(CC1)NC(=O)N(CC(=O)NC1CCCCC1C)C2=O (centres undefined)	.	.	-7	.	.	.
CCCCc1cc(=O)oc2cc(C)cc(OCC(=O)NCc3cccnc3)c12	-40	0	12	-11	-7	-1
CCC(=O)Nc1cccc(C2=NOC3(C2)C[C@@H](C(N)=O)N(C(=O)COc2ccc(Cl)cc2)C3)c1 (some centres undefined)	.	.	-3	-19	9	6
CC(=O)C1=C(O)C(=O)N(c2cccc(C(=O)O)c2)C1c1ccc(F)cc1 (centres undefined)	-2	-5	-12	?	54*	2
COCc1cc(C)nc(SCC(=O)Oc2ccc(Cl)cc2)c1C#N	-1	4	8	+	54*	6
COc1ccc(-c2nnc(SCc3ccc(C(=O)O)cc3)n2C)cc1OC	-16	-12	7	-15	2	-2
Cc1c(C(=O)Nc2ccc(S(N)(=O)=O)cc2)oc2ccc(Cl)cc12	4	-4	7	-1	-4	21
SMILES	DNA FID counter	NS3 helicase inh	PABP1 MLLE inh	eIF4H FP inh	PABP FP inh	core dimer inh
Cc1ccc(C)n1-c1cccc(C(=O)Nc2ccccc2)c1	-7	11	4	0	-6	8
Cc1ccccc1-c1nn(-c2ccc(F)cc2F)cc1CNCCCN(C)C	42*	-50	-4	-1	9	-7
Cc1cccn2c(=O)c3cc(C(=O)NCCCn4ccnc4)n(C)c3nc12	2	-6	15	91*	67*	-3
Cc1ccc(C)c(NS(=O)(=O)c2ccc3[nH]c(=O)oc3c2)c1	-2	10	-7	?	42*	-2
CC(=O)Nc1ccc(SCC(=O)NC(=O)c2ccccc2Br)cc1	.	.	44*	.	.	.
O=C(Oc1ccccc1N1C(=O)C2CCCCC2C1=O)c1ccc(Cl)cc1 (centres undefined)	-27	6	4	1	-8	0
Cc1ccc(Sc2ncccc2O)cc1	.	.	10	.	.	-2
COC(=O)CSc1ncnc2c1sc1nc(-c3ccco3)c3c(c12)CC(C)(C)OC3	-11	20	.	35	18	64*
COCCCn1c(SCC(=O)N2CCc3ccccc32)nnc1-c1ccco1	-9	-6	-7	-1	13	0
Cc1ccc(S(=O)(=O)N(C)C[C@@H]2Oc3ncc(Br)cc3C(=O)N([C@H](C)CO)C[C@@H]2C)cc1	.	.	-1	.	.	.
CC(=O)c1cccc(S(=O)(=O)N2CCN(CCOc3ccccc3)CC2)c1	.	.	44*	.	.	.
CS(=O)(=O)Nc1ccc(C2=NN(S(=O)(=O)c3ccc(F)cc3)C(c3ccco3)C2)cc1 (centres undefined)	-15	1	-30	+	106	3
COc1ccc(/C=N\NS(=O)(=O)c2ccc(Cl)cc2)cc1COc1ccccc1[N+](=O)[O-]	5	1	-12	-10	-8	47*
CN1C(=O)NC(c2ccccc2[N+](=O)[O-])C2=C1CCCC2=O (centres undefined)	-43	3	146	?	?	-19
COC(=O)[C@@]1(C)[C@H]2C(=O)N(Cc3ccccc3)C(=O)[C@H]2[C@H]2CN=C(SCc3ccccc3)N21	.	.	-10	.	.	.
C#CCOCCOCCOCCNc1nc(N2CCN(C(=O)[C@H](CCCCN)n3cc([C@@H](N)CO)nn3)CC2)nc(N2CCN(C(=O)[C@H](Cc3cc4ccccc4[nH]3)n3cc([C@@H](N)CO)nn3)CC2)n1	.	.	.	26	23	-3
Cc1ccc(C)c(N2CCN(C(=O)Cc3c(C(=O)O)[nH]c4ccc(Cl)cc34)CC2)c1	-27	21	5	?	2.0*	13
COc1ccc(C(NC(=O)/C=C/c2ccco2)c2ccc(OC)cc2)cc1	-29	33	-16	46	-3	45
Cc1ccc(C(=O)Oc2coc(CSc3nnc(NC(=O)c4cccs4)s3)cc2=O)cc1	-14	18	6	90*	2.5*	29
Cc1ccc(NC(=O)CSC2=NCCN2)cc1	4	2	39*	-7	-10	-7
COc1ccccc1N1CCN(Cc2cc(=O)n3ccsc3n2)CC1	-6	1	1	2	6	2
CCc1nc2c(OCc3ccccc3C(=O)OC)cccn2c1N(C)C(=O)CC(C)C	.	.	6	.	.	.
